Test results taken from ChEMBL document CHEMBL3856208, “Lupane and 18α-oleanane derivatives substituted in the position 2, their cytotoxicity and influence on cancer cells” (Eur J Med Chem, 2016).

How the values were obtained:
CCRF-CEM [1] = assay: Inhibition of RNA synthesis in human CCRF-CEM cells assessed as decrease in BrU incorporation by measuring synthesized RNA levels at 4.6 uM after 24 hrs by propidium iodide staining-based flow cytometric method (reference value: 43.37%); format: functional; parameters: scale not given: the % may be the effect or the level left
[2] = Cytotoxicity against human CCRF-CEM cells after 72 hrs by MTS assay; format: functional, cell-based
Outline: (§1)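 Cells seeded at 25000–35000 cells/mL, compounds from DMSO dosed at time zero as four-fold dilutions. Exposure 72 h at 37 °C, 5% CO2, with MTS added for 1–4 h and OD read at 490 nm. Survival expressed as % of mean control OD, with IC50 from dose-response curves. Run as technical duplicates in at least three biological replicates.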

[3] = Cytotoxicity against human CEM/DNR cells after 72 hrs by MTS assay; format: functional, cell-based; outline: as §1
[4] = Cytotoxicity against human K562 cells after 72 hrs by MTS assay; format: functional, cell-based; conditions: K562, 72 h; outline: as §1
[5] = Cytotoxicity against human K562-TAX cells after 72 hrs by MTS assay; format: functional, cell-based; outline: as §1
[6] = Cytotoxicity against human A549 cells after 72 hrs by MTS assay; format: functional, cell-based; conditions: A549, 72 h; outline: as §1
[7] = Cytotoxicity against human HCT116 cells after 72 hrs by MTS assay; format: functional, cell-based; conditions: HCT-116, 72 h; outline: as §1
[8] = Cytotoxicity against p53 deficient human HCT116 cells after 72 hrs by MTS assay; format: functional, cell-based; conditions: HCT-116, 72 h; outline: as §1
[9] = Cytotoxicity against human U2OS cells after 72 hrs by MTS assay; format: functional, cell-based; outline: as §1
[10] = Cytotoxicity against human BJ cells after 72 hrs by MTS assay; format: toxicity, cell-based; outline: as §1
[11] = Cytotoxicity against human MRC5 cells after 72 hrs by MTS assay; format: toxicity, cell-based; outline: as §1
[12] = Therapeutic index, ratio of IC50 for human BJ cells to IC50 for human CCRF-CEM cells; format: cell-based; conditions: BJ cells versus CCRF-CEM cells, read-out: Ratio IC50
[13] = Therapeutic index, ratio of IC50 for human MRC5 cells to IC50 for human CCRF-CEM cells; format: cell-based; conditions: MRC5 cells versus CCRF-CEM cells, read-out: Ratio IC50
[14] = Cell cycle arrest in human CCRF-CEM cells assessed as accumulation at sub G1 phase at 4.6 uM after 24 hrs by propidium iodide staining-based flow cytometric method (reference value: 1.8%); format: functional
[15] = Cell cycle arrest in human CCRF-CEM cells assessed as accumulation at sub G1 phase at 23 uM after 24 hrs by propidium iodide staining-based flow cytometric method (reference value: 1.8%); format: functional
[16] = Cell cycle arrest in human CCRF-CEM cells assessed as accumulation at G0/G1 phase at 4.6 uM after 24 hrs by propidium iodide staining-based flow cytometric method (reference value: 36.41%); format: functional
[17] = Cell cycle arrest in human CCRF-CEM cells assessed as accumulation at G0/G1 phase at 23 uM after 24 hrs by propidium iodide staining-based flow cytometric method (reference value: 36.41%); format: functional
[18] = Cell cycle arrest in human CCRF-CEM cells assessed as accumulation at S phase at 4.6 uM after 24 hrs by propidium iodide staining-based flow cytometric method (reference value: 50.33%); format: functional
[19] = Cell cycle arrest in human CCRF-CEM cells assessed as accumulation at S phase at 23 uM after 24 hrs by propidium iodide staining-based flow cytometric method (reference value: 50.33%); format: functional
[20] = Cell cycle arrest in human CCRF-CEM cells assessed as accumulation at G2/M phase at 4.6 uM after 24 hrs by propidium iodide staining-based flow cytometric method (reference value: 13.28%); format: functional
[21] = Cell cycle arrest in human CCRF-CEM cells assessed as accumulation at G2/M phase at 23 uM after 24 hrs by propidium iodide staining-based flow cytometric method (reference value: 13.28%); format: functional
CCRF-CEM [22] = assay: Mitotic arrest in human CCRF-CEM cells assessed as phosphorylation of histone-3 at Ser10 at 4.6 uM after 24 hrs by flow cytometric method (reference value: 1.66%); format: functional
CCRF-CEM [23] = assay: Inhibition of DNA synthesis in human CCRF-CEM cells assessed as decrease in BrdU incorporation by measuring synthesized DNA levels at 4.6 uM after 24 hrs by propidium iodide staining-based flow cytometric method (reference value: 56.37%); format: functional; parameters: scale not given: the % may be the effect or the level left
Outline: (§2)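 CCRF-CEM cells were cultured and treated as for cell cycle analysis, then pulse-labeled with 10 µM BrDU for 30 min before harvest. Cells were ethanol-fixed, DNA-denatured in 2 M HCl for 30 min at room temperature, and neutralized with 0.1 M borax. Staining used anti-BrDU, then anti-mouse-FITC, then PI (0.1 mg/mL) with RNase A (0.5 mg/mL) for 1 h. Read-out was 488 nm flow cytometry.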

CCRF-CEM [24] = assay: Inhibition of DNA synthesis in human CCRF-CEM cells assessed as decrease in BrdU incorporation by measuring synthesized DNA levels at 23 uM after 24 hrs by propidium iodide staining-based flow cytometric method (reference value: 56.37%); format: functional; parameters: scale not given: the % may be the effect or the level left; outline: as §2
CCRF-CEM [25] = assay: Inhibition of RNA synthesis in human CCRF-CEM cells assessed as decrease in BrU incorporation by measuring synthesized RNA levels at 23 uM after 24 hrs by propidium iodide staining-based flow cytometric method (reference value: 43.37%); format: functional; parameters: scale not given: the % may be the effect or the level left
CCRF-CEM [26] = assay: Mitotic arrest in human CCRF-CEM cells assessed as phosphorylation of histone-3 at Ser10 at 23 uM after 24 hrs by flow cytometric method (reference value: 1.66%)

SMILES: CC1(C)CC[C@]23CC[C@]4(C)[C@H](CC[C@@H]5[C@@]6(C)CC(N)[C@H](O)C(C)(C)[C@@H]6CC[C@]54C)[C@H]2[C@H]1OC3 (stereo partly drawn)
- Activity (CCRF-CEM [1]): 42.98%
- IC50 [2]: 4.6 to 5 µM
- IC50 [3]: 5.9 µM
- IC50 [4]: 4.5 µM
- IC50 [5]: 3.9 µM
- IC50 [6]: 6.2 µM
- IC50 [7]: 4.9 µM
- IC50 [8]: 4.8 µM
- IC50 [9]: 6.2 µM
- IC50 at 72 h [10]: 7.1 µM
- IC50 at 72 h [11]: 6.3 µM
- selectivity ratio [12]: 1.4
- selectivity ratio [13]: 1.4
- Activity [14]: 2.79%
- Activity [15]: 7.1%
- Activity [16]: 40.7%
- Activity [17]: 28.9%
- Activity [18]: 47.8%
- Activity [19]: 54.9%
- Activity [20]: 11.5%
- Activity [21]: 16.2%
- Activity (CCRF-CEM [22]): 1.44%
- Activity (CCRF-CEM [23]): 53.53%
- Activity (CCRF-CEM [24]): 1.88%
- Activity (CCRF-CEM [25]): 2.23%
- Activity (CCRF-CEM [26]): 0.49%

SMILES: CC(C)[C@@H]1CC[C@]2(C(=O)O)CC[C@]3(C)[C@H](CC[C@@H]4[C@@]5(C)C=C(NC6=C[C@]7(C)[C@H]8CC[C@@H]9[C@H]%10[C@H](C(C)C)CC[C@]%10(C(=O)O)CC[C@@]9(C)[C@]8(C)CC[C@H]7C(C)(C)C6=O)C(=O)C(C)(C)[C@@H]5CC[C@]43C)[C@@H]12
- IC50 [2]: 26.6 to 27 µM
- IC50 [3]: 33.9 µM
- IC50 [4]: > 50 µM
- IC50 [5]: 20.1 µM
- IC50 [6]: > 50 µM
- IC50 [7]: > 50 µM
- IC50 [8]: > 50 µM
- IC50 [9]: > 50 µM
- IC50 at 72 h [10]: > 50 µM
- IC50 at 72 h [11]: > 50 µM
- selectivity ratio [12]: > 1.9
- selectivity ratio [13]: > 1.9
